Assay outcomes: PubChem, several laboratories
Only some compounds are listed: those with a hit (about 2.5% of all), similar ones and a draw of the others.
NTR1 agonist: agonists of human neurotensin receptor NTR1 | P30989 | NTR1-U2OS beta-arrestin-GFP spot imaging, agonist mode | activation, % at 20 µM | actives 0.17% (n = 330,000) | AID 493036;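 active means activation at or above 40% of the spot to cytoplasm intensity ratio, with at least 20 cells analyzed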;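 further: 0% = DMSO without peptide and 100% = 100 nM NTR1 peptide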
Rev-erbA mod: Rev-erb alpha (human) modulation. Rev-erbα–FITC-DNA binding, fluorescence polarization, 90 min. activity, % at 10 µM. actives 0.79% (n = 370,000). AID 1259318;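 active means activity above about 14%, limit read from the data; passing the limit was not always enough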;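 further: 0% = DMSO wells with 35 nM protein and 100% = DMSO wells with 750 nM protein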
MC4R antagonist: human MC4R antagonism in cAMP assay; MC4R-expressing cells, MTII-stimulated cAMP, LANCE TR-FRET; P32245; inhibition, % at 6.5 µM; actives 0.48% (n = 360,000);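 active means inhibition above its plate's cutoff, the mean of tested wells on that plate plus 3 SD, cut at about 29% in these data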;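 further: 0% = Melanotan II alone and 100% = Melanotan II plus saturating MCL0020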
Target sequence (P32245 whole entry, looked up): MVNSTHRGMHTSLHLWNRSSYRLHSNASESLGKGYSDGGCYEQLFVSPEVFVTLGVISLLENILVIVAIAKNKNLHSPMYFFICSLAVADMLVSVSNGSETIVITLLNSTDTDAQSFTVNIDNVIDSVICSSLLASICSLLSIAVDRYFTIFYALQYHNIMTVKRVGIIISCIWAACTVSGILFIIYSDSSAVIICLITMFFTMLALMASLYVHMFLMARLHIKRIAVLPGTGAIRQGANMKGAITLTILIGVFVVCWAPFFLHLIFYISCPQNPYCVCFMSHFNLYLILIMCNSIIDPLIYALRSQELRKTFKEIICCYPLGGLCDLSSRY
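System: U2OS cells stably expressing human melanocortin 4 receptor (MC4R). Reagent: Melanotan II challenge after compound preincubation. Doses: 6.5 µM. Times: 30-min compound, 1-h challenge, 1-h detection, room temperature. Measured by: TR-FRET with Eu-cAMP and labeled anti-cAMP, 671 nm. Replicates: singlicate.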
PG9 binder: small molecules binding HIV-1 gp120 antibody PG9; TR-FRET gp120-PG9 antibody binding; inhibition, % at 6.7 µM; actives 0.43% (n = 360,000); AID 624416; in the data active means inhibition above about 8.5%
MC4R barr agon: agonists of human melanocortin 4 receptor (MC4R) beta-arrestin; P32245; U2OS MC4R beta-arrestin complementation, luminescence; percent of melanotan II response, DMSO zero; activation, % at 8.9 µM; actives 0.98% (n = 360,000);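 active means activation above a per-plate cutoff, the mean activation of sample wells on that plate plus 3 SD, cut at about 8% in these data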
PG9 binder conf: confirmation of small molecules binding HIV-1 gp120 antibody PG9. shares compounds with PG9 binder. TR-FRET PG9 antibody binding, biochemical. inhibition, % at 6.7 µM. actives 90% (n = 1,500). AID 651571; in the data active means inhibition above about 9%
PGV04 Ab binding: counter-screen for PG9 binders: binding control antibody PGV04; shares compounds with PG9 binder; TR-FRET PGV04 antibody-gp120 binding, biochemical; inhibition, % at 6.7 µM; actives 95% (n = 1,500); in the data active means inhibition above about 9.5%
NR1D1 mod conf: Rev-erb alpha (human) modulation, hit confirmation | shares compounds with Rev-erbA mod | Rev-erb alpha FITC-DNA binding, fluorescence polarization, 90 min | activation, % at 25 µM | actives 61% (n = 3,000) | AID 1259319;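 active means activation at or above a set limit, or at least 3 SD above the negative control mean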;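 further: 0% = 35 nM protein with DMSO and 100% = 750 nM protein high control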
RORg counter: affects RORgamma DNA binding in a Rev-erb alpha counter-screen. shares compounds with Rev-erbA mod. purified RORgamma protein-FITC-DNA binding, fluorescence polarization. IC50, µM. actives 8% (n = 910). AID 1259320;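 active means Compounds whose fitted half-maximal concentration for disrupting protein-DNA binding is below 10 micromolar; the record names Rev-erb in its text, so the target is in doubt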
Starred values were filed as active, the others as inactive; i = inactive; / = not tested or not shown.

SMILES | NTR1 agonist | Rev-erbA mod | MC4R antagonist | PG9 binder | MC4R barr agon | PG9 binder conf | PGV04 Ab binding | NR1D1 mod conf | others
CCN(CC)C(=O)[C@H]1C[C@@H]2[C@H](C[C@@H](c3ccccc3)[C@H]1C)N(c1ccc(F)cc1)C(=O)N2CCCOc1ccccc1 | / | -5 | / | -1 | / | / | / | /
Cc1cccc(Nc2nn3c(=O)c4ccccc4nc3s2)c1 | -2 | 299* | -1 | 28* | 5 | 62* | 69* | 289* | RORg counter=i
COC(=O)C1=C(C)N(C)C(=NCc2cccc(C(F)(F)F)c2)NC1c1ccc(C(F)(F)F)cc1 (stereo not drawn) | / | -4 | / | 0 | / | / | / | /
COc1ccc2nc(SCC(=O)NC3CCCCC3)[nH]c2c1 | 1 | 1 | 2 | 1 | 1 | / | / | /
CCCCCNC(=O)C(c1ccncc1)n1c(=O)c(-c2ccco2)nc2ccccc21 (stereo not drawn) | / | -1 | / | 9.1* | / | 4 | 5 | /
O=C(c1cc2cc(Br)ccc2[nH]1)N1CCc2ccccc21 | 2 | 49* | 12 | 15* | 1 | 22* | 46* | 54* | RORg counter=>40
CC(=O)CC[C@@H]1CC[C@]2(CCCN(S(=O)(=O)c3ccccc3)C2)O1 | / | 3 | / | / | / | / | / | /
O=C1NC(=O)C2C3C=CC(C12)C1C(=O)NC(=O)C31 (stereo not drawn) | / | -7 | / | 0 | / | / | / | /
COc1ccc2c(c1)oc(=O)c1c3ccccc3[nH]c21 | / | 75* | -4 | 13* | 0 | 8.9* | 21* | 62* | RORg counter=>40
COc1cc(C(=O)NCc2ccc(-c3nc4ccccc4s3)cc2)cc(OC)c1OC | 5 | 38* | 10 | 10* | 0 | 19* | 29* | 32* | RORg counter=i
COCc1cc(C)nc(Nc2ccc(C)c(C)c2)c1C#N | 0 | 25* | 5 | 31* | 2 | 29* | 46* | 11
COc1ccc2cc(/C=N/NC(=O)CN(c3ccccc3OC)S(=O)(=O)c3ccccc3)c(Cl)nc2c1 | / | 0 | / | -2 | / | / | / | /
Cc1ccc(C)c(Oc2ncnc(N)c2[N+](=O)[O-])c1 | 0 | -5 | 0 | 0 | -1 | / | / | /
COc1cc(OC)c(N(C)S(=O)(=O)c2cccc(C(=O)OCC(=O)N3CCOCC3)c2)cc1Cl | 1 | 3 | 0 | 0 | -3 | / | / | /
CCc1ccc(N(C(=O)c2snc(C(N)=O)c2N)C(C(=O)NC2CCCC2)c2ccco2)cc1 (stereo not drawn) | 5 | -3 | 2 | 1 | 0 | / | / | /
CC(=O)N[C@H]1C[C@@H]2O[C@H](CO)CC[C@@H]2O[C@@H]1CCc1ccc(-c2ccc(F)cc2)cc1 | / | 0 | / | / | / | / | / | /
CCOC(=O)Nc1ccc2c(COC(=O)CNS(=O)(=O)c3cccc(Br)c3)cc(=O)oc2c1 | 2 | 76* | 26 | 39* | -3 | 32* | 37* | 43*
COCCNc1nc2sc3c(c2c(=O)n1Cc1ccco1)CCCCC3 | 4 | 49* | 11 | 8.7* | 2 | 10* | 11* | 23*
CN1CCCCC(NC(=O)c2c(F)cccc2F)C1=O (stereo not drawn) | / | -7 | / | -1 | / | / | / | /
CC(C)c1ccc(-c2c(C#N)c(N)nc(SCC(=O)N3CCCCCC3)c2C#N)cc1 | 2 | 52* | / | 83* | / | 89* | 92* | 9
CCN(CC)CCCNC(=O)CSc1nc2c(c(C(F)(F)F)n1)CCc1ccccc1-2 | 3 | -3 | 1 | 0 | -1 | / | / | /
COc1ccc(C(=O)c2ccc(OC)c(Br)c2)cc1Br | 8 | 113* | 19 | 19* | -2 | 12* | 14* | 77* | RORg counter=>40
N#Cc1c(N)nc(SCC(=O)NC2CCCCC2)c(C#N)c1-c1ccc(Cl)cc1 | 4 | 24* | -6 | 18* | 2 | 26* | 29* | 25*
COc1ccc2nc(SCC(=O)NC3CCCC3)c(C)cc2c1 | 1 | 29* | -4 | 34* | -2 | 26* | 33* | 32* | RORg counter=>40
O=C1OCCC1Sc1nc2ccccc2c(=O)n1Cc1ccccc1 (stereo not drawn) | 3 | -5 | 5 | 0 | 2 | / | / | /
SMILES | NTR1 agonist | Rev-erbA mod | MC4R antagonist | PG9 binder | MC4R barr agon | PG9 binder conf | PGV04 Ab binding | NR1D1 mod conf | others
O=C(COc1ccccc1)Nc1nc2cc3c(cc2s1)OCO3 | -1 | 41* | 1 | 21* | 2 | 33* | 46* | 15
Cc1[nH]c2ccccc2c1CC(=O)Nc1ccc(Nc2cccnc2)c(-c2ccc(Oc3ccccc3)cc2)c1 | / | -2 | / | 1 | / | / | / | /
O=C(CSC1=NCCS1)Nc1ccc(F)cc1 | -1 | 1 | -5 | -2 | 0 | / | / | /
COC(=O)C1CCCN(C(=O)C2CCN(S(=O)(=O)c3cccs3)CC2)C1 (stereo not drawn) | / | 0 | / | / | / | / | / | /
CC(=O)c1ccc(N2CCN(S(=O)(=O)c3ccc4c(c3)NC(=O)CO4)CC2)cc1 | 0 | 38* | 7 | 22* | 1 | 28* | 39* | 22*
CCCOc1cccc(C2C(C(=O)c3cc4ccccc4o3)=C(O)C(=O)N2c2cc(C)on2)c1 (stereo not drawn) | 1 | 2 | 0 | 18* | -1 | 24* | 38* | /
CCOC(=O)CC[C@H]1CC[C@]2(CCCN(C(=O)c3cccnc3)C2)O1 | / | -3 | / | / | / | / | / | /
COc1ccc(/C(O)=C2/C(=O)C(=O)N(CCN(C)C)C2c2ccc(F)cc2)cc1Cl (stereo not drawn) | -1 | 11 | 2 | 9.5* | -1 | 20* | 23* | /
Cc1cc(NC2C3CC4CC(C3)CC2C4)n2nnnc2n1 (stereo not drawn) | 2 | 1 | 2 | 24* | -1 | 29* | 39* | /
CCC(=O)c1cn(CC(=O)Nc2cccc(C)c2)c2ccccc12 | 0 | 52* | -1 | 25* | 0 | 16* | 23* | 45* | RORg counter=i
Cc1ccc(O)c(C2=NCCNC(C(F)(F)F)=C2)c1 | 0 | 4 | 5 | -1 | -2 | / | / | /
N#Cc1ccc(-c2nc3ccc(Br)cn3c2Cc2ccccc2)cc1 | / | 22* | -1 | 10* | 0 | 14* | 23* | 14*
Cc1cc(SCC(=O)NC2CC2)nc2ccccc12 | -1 | -3 | 14 | 11* | -1 | 12* | 16* | /
C=CCN1C[C@H](COC(=O)c2cccc(C)c2)Oc2cccc(F)c2S1(=O)=O | / | 7 | / | 0 | / | / | / | /
C[C@@H]1/C=C/CC(=O)N2[C@H](CC(=O)N[C@@H]1c1ccccc1)C[C@@H](C)[C@H]2c1ccccc1 | / | -3 | / | / | / | / | / | /
Cc1ccc2cc(C#N)c(NCc3ccccc3)nc2c1 | 2 | 0 | 5 | 35* | -1 | 30* | 55* | /
CCOC(=O)c1cc(-c2ccc(F)cc2)n(CC(=O)NC(C)CC)c1C (stereo not drawn) | -1 | -5 | 16 | -2 | 0 | / | / | /
CCC(=O)OCCCN1CCC2(CCC(c3ccccc3)CC2)C1=O (stereo not drawn) | / | -1 | / | / | / | / | / | /
